From ChEMBL document CHEMBL3826950, “Design and development of new class of Mycobacterium tuberculosisl-alanine dehydrogenase inhibitors” (Bioorg Med Chem, 2016)
pIC50: −log10 of the molar value. Values after ≈ are worked out from the molar mass of the structure shown. Active and inactive are the calls of the source. No cut-off for these calls is given here.

Legend:
[1] = Cytotoxicity against mouse RAW264.7 cells assessed as reduction in cell viability at 25 uM measured after 48 hrs by MTT assay; format: cell-based; settings: read-out: INH
Method in brief: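 RAW 264.7 cells were grown in RPMI with 10% FBS and penicillin/streptomycin, seeded at about 5000 cells/well on poly-L-lysine, and held 24 h at 37 °C in 5% CO2. Compound exposure lasted 48 h. MTT (0.5 mg/ml) was added for 3 h and formazan was read at 595 nm.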

[2] = tested on: Mycobacterium tuberculosis; assay: Antibacterial activity against actively replicative Mycobacterium tuberculosis H37Rv measured after 7 days by MABA assay; format: functional; settings: 168 h
Method in brief: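 Serial two-fold dilutions in 7H9-S were tested against replicating M. tuberculosis H37Rv (ATCC 27294) at 37 °C for 7 days. Alamar blue was then added and plates were incubated overnight. MIC was the lowest concentration that prevented the blue-to-pink colour change.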

[3] = tested on: Mycobacterium tuberculosis; assay: Antibacterial activity against nutrient-starved dormant Mycobacterium tuberculosis H37Rv assessed in log reduction in bacterial count at 10 ug/ml measured after 7 days by MPN assay relative to control; format: functional
Method in brief: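 H37Rv was grown in 7H9/OADC, washed, and starved in PBS in sealed bottles at 37 °C for 6 weeks. The starved culture was treated for 7 days at 37 °C, then diluted 10-fold to 10^-6 in 7H9/OADC and plated in triplicate. After 28 days at 37 °C, wells with growth were scored and MPN was calculated (n = 3).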

[4] = Inhibition of Mycobacterium tuberculosis L-AlaDH assessed as NADH production by spectrophotometric method
Method in brief: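 Oxidative deamination of L-alanine to pyruvate was followed by NADH absorbance at 340 nm at 37 °C. Background was read from reaction mix without enzyme. Compounds were tested across a 25 to 0.5 range to derive IC50.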

SMILES	cytotoxicity at 48 h, 25 µM [1] [%]	MIC [2] [µM]	Activity [3]	pIC50 [4]	Log reduction in bacterial count [3]
O=C(NN1C(C(=O)Nc2nc3ccccc3s2)CC1C(=O)Nc1nc2ccccc2s1)c1ccccc1 (centres undefined)	12.3	5.93 (≈ 3.13 µg/mL)	inactive	< 4.60	
CO[C@H]1/C=C/O[C@@]2(C)Oc3c(C)c(O)c4c(O)c(c(/C=N/N5CCN(C)CC5)c(O)c4c3C2=O)NC(=O)/C(C)=C\C=C\[C@H](C)[C@H](O)[C@@H](C)[C@@H](O)[C@@H](C)[C@H](OC(C)=O)[C@@H]1C [RIFAMPIN]		0.15 (≈ 0.123 µg/mL)			2.2
Cc1cccc(NC(=O)C2CC(C(=O)Nc3cccc(C)n3)N2NC(=O)c2ccncc2)n1 (centres undefined)	3.89	3.51 (≈ 1.56 µg/mL)		4.83	
O=C(NN1C(C(=O)Nc2ccc(Cl)cc2)CC1C(=O)Nc1ccc(Cl)cc1)c1ccncc1 (centres undefined)	32.9	51.6 (≈ 25 µg/mL)		5.25	
O=C(NN1C(C(=O)Nc2nc3ccccc3s2)CC1C(=O)Nc1nc2ccccc2s1)c1ccncc1 (centres undefined)	34.7	11.8 (≈ 6.25 µg/mL)		5.42	2
Cc1ccc(NC(=O)C2CC(C(=O)Nc3ccc(C)cc3C)N2NC(=O)c2ccncc2)c(C)c1 (centres undefined)	19.3	13.3 (≈ 6.26 µg/mL)		5.36	
NNC(=O)c1ccncc1 [ISONIAZID]		0.72 (≈ 0.0987 µg/mL)			1.5
COc1ccc(Nc2nc(Nc3ccc4c(=O)[nH][nH]c(=O)c4c3)c3cccnc3n2)cc1				4.63	
O=C(NN1C(C(=O)Nc2ccccn2)CC1C(=O)Nc1ccccn1)c1ccncc1 (centres undefined)	7.68	3.74 (≈ 1.56 µg/mL)		5.02	
COc1ccc(NC(=O)C2CC(C(=O)Nc3ccc(OC)cc3OC)N2NC(=O)c2ccncc2)c(OC)c1 (centres undefined)	48.9	46.7 (≈ 25 µg/mL)		4.93	
CC[C@@H](CO)NCCN[C@@H](CC)CO [ETHAMBUTOL]		7.64 (≈ 1.56 µg/mL)			
O=C(NN1C(C(=O)Nc2ccc(Br)cc2)CC1C(=O)Nc1ccc(Br)cc1)c1ccncc1 (centres undefined)	19.7	2.72 (≈ 1.56 µg/mL)	inactive	< 4.60	
O=C(NN1C(C(=O)NCc2ccccc2)CC1C(=O)NCc1ccccc1)c1ccncc1 (centres undefined)	49.3	28.2 (≈ 12.5 µg/mL)		4.99	
O=C(NN1C(C(=O)Nc2ccc(Cl)c(Cl)c2)CC1C(=O)Nc1ccc(Cl)c(Cl)c1)c1ccncc1 (centres undefined)	49.5	1.41 (≈ 0.78 µg/mL)		4.86	
COc1ccc(C(=O)Nc2ccccc2)cc1Nc1nc(Nc2ccccn2)nc2ncccc12				4.66	
O=C(NN1C(C(=O)NCCc2ccccc2)CC1C(=O)NCCc1ccccc1)c1ccncc1 (centres undefined)	42.3	26.5 (≈ 12.5 µg/mL)		5.32	
Cc1cccc(C)c1NC(=O)C1CC(C(=O)Nc2c(C)cccc2C)N1NC(=O)c1ccncc1 (centres undefined)	26.6	3.31 (≈ 1.56 µg/mL)		5.01	
Cc1cccc(/C=N/NC2=Nc3[nH]c4ccc(C)cc4c3NN2)c1				4.74	
O=C(NN1C(C(=O)Nc2ccccc2)CC1C(=O)Nc1ccccc1)c1ccncc1 (centres undefined)	19.8	15.1 (≈ 6.26 µg/mL)		5.04	1.6
COc1c(N2C[C@@H]3CCCN[C@@H]3C2)c(F)cc2c(=O)c(C(=O)O)cn(C3CC3)c12 [MOXIFLOXACIN]		1.24 (≈ 0.498 µg/mL)			2.8
Cc1ccc2[nH]c(/C(C#N)=C/c3ccc(-c4cc(C(=O)O)cc(C(=O)O)c4)o3)nc2c1				4.81	
